An excerpt weighted towards active compounds, which were near 3.9% of everything screened.
M1 ag: activates human CHRM1 receptor. CHO-K1 hM1, Fluo-8 calcium fluorescence, agonist mode; 0% DMSO, 100% acetylcholine EC100. activation, % at 3 µM. 360,000 compounds, 0.33% hits. AID 588814;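 active = activation above the run's mean compound activation plus 3 SD, cut at about 16% in these data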;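 also: peak over basal fluorescence ratio within a 140 s kinetic read after compound addition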
TAAR1 agonist: human TAAR1 agonism; Q96RJ0; CHO RD-HGA16 TAAR1, Fluo-8 calcium fluorescence; vehicle wells 0%, saturating PEA agonist 100%; activation, % at 3 µM; 360,000 compounds, 0.99% hits;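 active = activation above the mean activation of all test compounds in the run plus 3 SD, cut at about 38% in these data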
Target sequence (Q96RJ0 whole entry, looked up): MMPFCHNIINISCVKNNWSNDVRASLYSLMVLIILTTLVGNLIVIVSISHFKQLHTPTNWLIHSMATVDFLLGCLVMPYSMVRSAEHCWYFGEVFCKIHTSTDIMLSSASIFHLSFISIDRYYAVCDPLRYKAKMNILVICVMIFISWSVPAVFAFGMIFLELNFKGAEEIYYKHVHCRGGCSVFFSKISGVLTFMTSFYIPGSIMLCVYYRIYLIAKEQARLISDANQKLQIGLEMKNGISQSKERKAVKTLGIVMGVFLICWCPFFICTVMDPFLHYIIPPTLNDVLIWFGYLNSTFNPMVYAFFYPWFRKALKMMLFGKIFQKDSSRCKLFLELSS
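Test system: RD-HGA16 (CHO) cells co-expressing Gα16 and hTAAR1 | Doses: Single dose, 3 µM | Schedule: 17-24 h seeding, 75 min 37 °C dye, 30 min RT | Evaluation: % activation from peak over basal fluorescence ratio, DMSO-to-PEA scaled | Technique: Kinetic Fluo-8 calcium fluorescence | Benchmarks: Low control DMSO, high control PEA (EC100)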
m5-HT2A agonist: agonists of mouse serotonin 5-HT2A receptor (HTR2A); CHO-K1 mHTR2A beta-arrestin complementation, luminescence; percent of 30 µM serotonin response; activation, % at 7.6 µM; 360,000 compounds, 0.66% hits;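 active = activation above a run cutoff, the mean activation of all tested compounds plus 3 SD, cut at about 14% in these data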;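 also: 0% = plate median of compound wells and 100% = 30 µM serotonin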
M1 PAM: human CHRM1 positive allosteric modulation; P11229; CHO-K1 hM1, Fluo-8 calcium fluorescence, ACh EC20; 0% = ACh EC20, 100% = maximal ACh; AID 588819; activation, % at 3 µM; 360,000 compounds, 0.088% hits; in the data active = activation above about 19%, passing the limit was not always enough
TAAR1 antag: human TAAR1 antagonism; inhibition, % at 3 µM; CHO RD-HGA16 TAAR1, Fluo-8 calcium fluorescence, antagonist; AID 624466; 360,000 compounds, 1.5% hits;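 active = inhibition above a per-plate cutoff, the mean inhibition of test compounds on that plate plus 3 SD, cut at about 49% in these data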;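 also: 0% = DMSO plus EC80 beta-PEA response and 100% = DMSO alone without agonist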
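Assay system: CHO-derived RD-HGA16 cells stably expressing human TAAR1 plus Gα16. Timing: 140 s kinetic read after compound, 140 s after agonist. Technique: kinetic Fluo-8 calcium fluorescence measurement. Measure: % inhibition of agonist calcium response.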
M1 antag: antagonists of human M1 muscarinic receptor | P11229 | CHO-K1 hM1, Fluo-8 calcium fluorescence, ACh EC80 antagonist | inhibition, % at 3 µM | 360,000 compounds, 1.3% hits;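 active = percent inhibition above its own plate's cutoff, namely the mean of that plate's compound wells plus 3 SD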;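 also: peak over basal fluorescence ratio during 140 s after agonist addition; 0% = ACh EC80 plus DMSO and 100% = DMSO alone without agonist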
TAAR1 ag conf: human TAAR1 agonism, confirmed | shares compounds with TAAR1 agonist | CHO RD-HGA16 TAAR1, Fluo-8 calcium fluorescence; scaled: DMSO 0%, maximal phenethylamine 100% | activation, % at 3 µM | 2,400 compounds, 82% hits;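 active = activation above a cutoff set at the run's mean compound activation plus 3 SD, cut at about 39% in these data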
Ga16 nonsel ag: nonselective agonist in parental cells, TAAR1 agonist counter-screen. shares compounds with TAAR1 agonist. CHO-Ga16 parental, Fluo-8 calcium fluorescence; normalized to maximal ATP response, DMSO zero. activation, % at 3 µM. 2,400 compounds, 50% hits. AID 651787;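 active = activation above the run cutoff, the mean activation over all tested wells plus 3 SD, cut at about 12% in these data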;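 also: 0% = DMSO wells and 100% = maximal ATP response on the peak over basal ratio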
TAAR1 desensitize: counter-screen for human TAAR1 agonists: agonists that desensitize TAAR1; CHO RD-HGA16 hTAAR1, Fluo-8 calcium, beta-PEA response inhibition; inhibition, % at 3 µM; 2,400 compounds, 46% hits; shares compounds with TAAR1 agonist;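 active = inhibition above the run cutoff, the mean inhibition of all test compounds plus 3 SD, cut at about 49% in these data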;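 also: beta-PEA stimulus applied at its EC80; loss of beta-PEA calcium signal after compound pretreatment read as receptor desensitization; 0% = DMSO with beta-PEA at EC80 and 100% = DMSO alone without agonist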
Ga16 antag count: nonselective Ga16 antagonism, counter-screen; shares compounds with TAAR1 agonist; CHO-Ga16 ATP-induced calcium, Fluo-8 fluorescence; inhibition, % at 3 µM; 2,400 compounds, 39% hits; AID 651952;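 active = inhibition above the plate's mean compound inhibition plus 3 SD, computed per plate, cut at about 22% in these data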;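 also: 0% = EC80 ATP with DMSO and 100% = DMSO wells without ATP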
Active calls of the source: *; . = no result given.

SMILES	M1 ag	TAAR1 agonist	m5-HT2A agonist	M1 PAM	TAAR1 antag	M1 antag	TAAR1 ag conf	Ga16 nonsel ag	TAAR1 desensitize	Ga16 antag count
Cc1cc(=O)oc2cc(NC(=S)NNC(=O)c3c(Cl)cnn3C)ccc12	-4	2	1	8	-7	-12	.	.	.	.
COc1ccc(C(c2nnnn2CCc2ccccc2)N2CCN(C3CCCC3)CC2)cc1OC (configuration not stated)	-5	51*	-8	0	7	-1	78*	4	27	3
O=C(Cc1ccc(-c2ccccc2)cc1)NC1CCCC1	3	59*	-5	4	-4	3	14	7	2	13
Cc1ccc(-c2nc3c(C)cc(Br)cn3c2Cc2ccccc2C(F)(F)F)cc1	.	0	.	.	5	.	.	.	.	.
CCN(CC)S(=O)(=O)c1ccc(C(=O)NCCSc2c[nH]c3ccccc23)cc1	-1	55*	-4	-8	86*	12	1	3	16	17
CC1CCCN(c2cccc3c2S(=O)(=O)N(Cc2cccc(F)c2)[C@@H](C)[C@H](c2ccccc2)O3)C1 (some centres not stated)	.	7	.	.	-26	.	.	.	.	.
NC(=NCCc1ccccc1)NC(=O)c1cc(Cl)ccc1O	3	90*	7	4	77*	-13	91*	4	94*	23*
CN1CCN(c2nc3cc(C(F)(F)F)ccc3n3cccc23)CC1	1	62*	-4	-5	-6	-4	83*	20*	30	3
CN1CCN(C(=O)c2cc(C(C)(C)C)cc(C(C)(C)C)c2)CC1	-13	17	-2	-2	2	-2	.	.	.	.
CCCCc1c(-c2ccccc2OC)ncn1CCc1cccc(Cl)c1	.	66*	4	.	47	.	84*	19*	83*	34*
O=C(Nc1ccc(F)cc1)Nc1nnc(-c2ccco2)s1	-2	14	-2	0	4	14	.	.	.	.
CC(C)C[C@H]1CN=C(Nc2ccccc2)N1CCC1CCCCC1	-5	44*	-8	0	8	3	55*	22*	27	19
Cc1ccccc1N(C(=O)Cc1cccs1)C(C(=O)NCC1CCCO1)c1cccnc1 (configuration not stated)	-4	3	7	3	4	-4	.	.	.	.
S=C1SCN(Cc2ccccc2)CN1Cc1ccccc1	-5	7	1	-3	-11	1	.	.	.	.
c1ccc2c(c1)CSc1ccccc1N2	-8	-3	-7	2	-44	-15	.	.	.	.
CCCCOCCCNC(=O)C[C@@H]1C[C@@]2(C(=O)OCC)CCCC=C2N(CCc2ccc(OC)c(OC)c2)C1=O	.	-1	-5	.	-19	.	.	.	.	.
O=C(CC(NCCc1ccccc1)C(=O)O)Nc1ccc(O)cc1 (configuration not stated)	.	50*	.	.	6	.	91*	1	74*	6
CCN(CC)CCCNC(=O)CCn1nc(-c2ccccc2)ccc1=O	-6	2	2	-9	-2	20	.	.	.	.

Compound activity (PubChem BioAssay)
